Compound activity: PubChem, several laboratories
Shown are actives, neighbours in structure and some others; about 2% of the full set was active somewhere.
Lipid droplet: inhibitors of hepatocyte lipid droplet formation, primary screen, imaging, high-throughput imaging, BODIPY stain. AML12 mouse hepatocytes, oleate lipid droplets. inhibition, % at 6.5 µM. 0.4% of 240,000 active. AID 1656, 2009;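 active means lipid droplet intensity inhibited by at least 50%, with more than 500 cells counted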
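Material: mouse AML12 hepatocyte cell line, fixed after treatment; Timing: compound with oleate, overnight; Technique: high-content imaging of BODIPY-stained droplets and DAPI nuclei; Probe or stimulus: oleate, 100 µM final; Dosing: compound at 6.5 µM only.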
H9c2 TAG inh: inhibitors of triacylglycerol accumulation, primary screen, cell-based, uHTS, fluorescence, H9c2 | AID 651582, 2012 | 0.66% of 230,000 active | H9c2 cells, Nile Red lipid (TAG) fluorescence; cells loaded with 200 µM oleic acid | inhibition, % at 12.5 µM;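 active means pattern-corrected inhibition of lipid staining of at least 50% with the nuclear-stain viability signal not falling by more than 50%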;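 further: 0% = DMSO wells and 100% = triacsin C control wells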
NTR1 ag: agonists of human NTR1, primary screen, imaging, U2OS cells, beta-arrestin-GFP, high content | Neurotensin receptor type 1 (Homo sapiens), P30989 | NTR1-U2OS beta-arrestin-GFP spot imaging, agonist mode | activation, % at 20 µM | 0.17% of 330,000 active;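 active means activation at or above 40% of the spot to cytoplasm intensity ratio, with at least 20 cells analyzed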;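 further: 0% = DMSO without peptide and 100% = 100 nM NTR1 peptide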
Target sequence (P30989 whole entry, looked up): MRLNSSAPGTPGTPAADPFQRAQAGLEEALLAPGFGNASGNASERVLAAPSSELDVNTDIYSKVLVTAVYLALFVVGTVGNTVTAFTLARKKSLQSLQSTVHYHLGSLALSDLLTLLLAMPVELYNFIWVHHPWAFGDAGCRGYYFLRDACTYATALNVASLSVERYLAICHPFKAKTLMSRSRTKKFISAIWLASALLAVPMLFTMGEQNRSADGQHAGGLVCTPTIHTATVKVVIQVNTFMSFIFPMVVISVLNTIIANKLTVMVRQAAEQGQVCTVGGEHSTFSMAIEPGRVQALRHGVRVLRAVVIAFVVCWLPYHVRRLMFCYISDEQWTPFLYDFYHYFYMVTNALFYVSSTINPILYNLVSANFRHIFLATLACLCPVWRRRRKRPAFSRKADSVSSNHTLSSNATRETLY
B2AR ag: beta2AR agonists driving receptor internalization, primary screen, cell-based, FAP fluorogen, flow cytometry | Beta-2 adrenergic receptor (Homo sapiens), P07550 | Am2.2-beta2AR cells | 0.43% of 340,000 active | AID 504454, 2011 | response, % (no concentration beside the values);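 active means response above a set limit, near 3 SD of response in nonfluorescent compounds, cut at about 42% in these data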
GRK2 inh: compounds blocking aptamer binding on GRK2 – biochemical, human GRK2, bead flow cytometry, HTS, primary screen. Beta-adrenergic receptor kinase 1 (Homo sapiens), P25098. FAM-aptamer displacement from GRK2. inhibition of aptamer binding, % at 10 µM. 0.59% of 330,000 active. AID 488847, 2010;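 active means inhibition of aptamer binding above 40%, roughly 3 SD of noise, on plates passing a quality check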;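 further: median bead fluorescence of bound FAM aptamer so fluorescent compounds give negative values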
Arrestin-AP2 inh: inhibitors of beta-arrestin/AP2 binding, primary screen, biochemical, GPCR trafficking, flow cytometry | 0.31% of 340,000 active | inhibition, % at 10 µM | beta-arrestin 1 C-terminal peptide binding to AP2 beta2-adaptin appendage (human) | FITC-arrestin peptide / GST-AP2 beads; AP2 beta2 appendage carries R879A mutation;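 active means inhibition above a set limit, near 3 SD of compounds lacking own fluorescence, cut at about 54% in these data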;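 further: plate controls were DMSO wells for no effect and 5 µM unlabelled arrestin peptide for full effect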
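test system = AP2 appendage R879A on GSH beads | buffer or medium = PBS plus Tween 20 (0.05%) and BSA (0.1%) | incubation = 12 min plus 1 h, RT | detection = bead flow cytometry, FITC channel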
GRK2 CP1: GRK2 aptamer-displacing inhibitors, retest, confirmation, biochemical, cherry pick 1, bead flow cytometry. shares compounds with GRK2 inh. bead-bound GRK2, FAM-aptamer displacement. aptamer displacement, % at 10 µM. 4% of 2,000 active. AID 504451, 2011;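 active means aptamer displacement above 40%, near three times the noise of non-fluorescent compounds, on plates passing quality checks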;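 further: negative values mostly reflect intrinsic compound fluorescence rather than true enhancement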
FAM quench CP1: aptamer fluorescence quenching in GRK2 counter-screen. fluorescence response (% of DMSO), % at 10 µM. Carboxyfluorescein RNA aptamer on beads, flow cytometry quenching; active compounds read low. shares compounds with GRK2 inh. 2,000 tested, under 10 active. AID 504580;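 active means compounds that quench the bead-bound fluorescent RNA probe, cutting fluorescence to under half of the solvent control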;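 further: counterscreen run without GRK2 so only probe quenching by compound is measured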
GRK2 confirm 2: GRK2 aptamer-displacing inhibitors, hit retest, confirmation, biochemical, cherry pick 2, bead flow cytometry | shares compounds with GRK2 inh | bead-bound GRK2, FAM-aptamer displacement | inhibition of aptamer binding, % at 10 µM | 360 tested, under 10 active | AID 504782, 2011;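 active means inhibition of aptamer binding above 40%, about triple the noise seen with nonglowing compounds, on plates passing quality control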;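 further: negative values mostly come from compounds that fluoresce themselves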
FAM quench CP2: aptamer fluorescence quenching in GRK2 counter-screen. shares compounds with GRK2 inh. carboxyfluorescein RNA aptamer beads, flow cytometry quenching; active compounds read low. fluorescence response vs DMSO, % at 10 µM. 360 tested, under 10 active. AID 588494;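 active means response vs DMSO under 50%, meaning signal dropped by over half, treated as fluorescence quencher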;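 further: labelled aptamer on streptavidin beads without GRK2 as a quench counter-screen; 100% = bead fluorescence of DMSO wells and lower means quenching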
The depositor's hits bear a star.

Cc1ccc(CN2CCN(Cc3cnc(N4CCOCC4)s3)CC2CCO)o1 (configuration not stated) was read as Lipid droplet -2, H9c2 TAG inh 15, NTR1 ag -2, B2AR ag 1, GRK2 inh 72*, Arrestin-AP2 inh -11, GRK2 CP1 2 and FAM quench CP1 95.
`CC(C)c1nnc(NC(=O)c2cccs2)s1` gave Lipid droplet 6, H9c2 TAG inh 11, NTR1 ag -1, B2AR ag -6, GRK2 inh 44*, Arrestin-AP2 inh -5, GRK2 CP1 -3 and FAM quench CP1 98.
For CC1(C)C2CC=C(/C=N/NC(=O)c3ccc(O)cc3)C1C2 (configuration not stated) the results were Lipid droplet 9, H9c2 TAG inh -9, NTR1 ag -1, B2AR ag -3, GRK2 inh 74*, Arrestin-AP2 inh 0, GRK2 CP1 -1 and FAM quench CP1 97.
For CC(CCC(=O)O)C1CC[C@@]2(C)C3C(=O)CC4C(C)(C)C(O)CC[C@]4(C)C3C(=O)C[C@]12C (some centres not stated) the results were Lipid droplet 2, H9c2 TAG inh 9, NTR1 ag -1, B2AR ag 0, GRK2 inh 44*, Arrestin-AP2 inh -4, GRK2 CP1 1 and FAM quench CP1 98.
For C[C@@]12C(=O)Nc3ccc(Cl)cc3C(=O)N1[C@H]1c3cc(Br)ccc3OC[C@@H]1[C@@H]2c1ccccc1 the results were H9c2 TAG inh 37, NTR1 ag -3, B2AR ag 5, GRK2 inh 1 and Arrestin-AP2 inh 43.
Screening CN(CC(=O)Nc1cccc(F)c1)C(=O)c1cccc(-n2cccc2)c1 returned H9c2 TAG inh 6, NTR1 ag -1, B2AR ag -7, GRK2 inh 14 and Arrestin-AP2 inh 8.
CC(=O)c1cccc(Nc2c3c(nc4ccccc24)CCC3)c1 was read as Lipid droplet -91, NTR1 ag 2, B2AR ag 1, GRK2 inh 0 and Arrestin-AP2 inh -24.
`O=C1CN(C(=O)c2ccccc2F)c2ccccc2N1` gave Lipid droplet -7, NTR1 ag 0, B2AR ag 1, GRK2 inh 48*, Arrestin-AP2 inh -10, GRK2 CP1 1 and FAM quench CP1 96.
Screening Cc1ccc(/C=N/Nc2ccnc3cc(Cl)ccc23)c(C)c1 returned Lipid droplet 26, NTR1 ag 7, B2AR ag 19, GRK2 inh 0 and Arrestin-AP2 inh 4.
Cc1c(-n2c(SC(C)C(=O)NC(N)=O)nc3ccccc3c2=O)c(=O)n(-c2ccccc2)n1C (configuration not stated) was read as Lipid droplet -10, H9c2 TAG inh 0, NTR1 ag -1, B2AR ag -2, GRK2 inh 1 and Arrestin-AP2 inh 37.
O=C1CN(C(=O)c2ccc(Cl)c([N+](=O)[O-])c2)c2ccccc2N1 was read as Lipid droplet -14, H9c2 TAG inh 7, NTR1 ag 4, B2AR ag 5, GRK2 inh 3 and Arrestin-AP2 inh 51.
`CCN(CC)S(=O)(=O)c1cc(C)ccc1NC(=S)Nc1cccnc1` gave Lipid droplet -13, H9c2 TAG inh -15, NTR1 ag 2, B2AR ag 15, GRK2 inh 0 and Arrestin-AP2 inh 3.
FC(F)(F)c1cccc(Cc2noc(CN3CCCC(CN4CCCC4)C3)n2)c1 (configuration not stated) was read as Lipid droplet -15, H9c2 TAG inh -8, NTR1 ag 0, B2AR ag -2, GRK2 inh 0 and Arrestin-AP2 inh 9.
`CCCn1c(=O)c(C(=O)NCCc2ccccc2)c(O)c2ccccc21` gave Lipid droplet 7, NTR1 ag 0, B2AR ag 0, GRK2 inh 0 and Arrestin-AP2 inh -4.
For O=C(O)c1cccc(Cn2cc(Br)cn2)c1 the results were H9c2 TAG inh -23, NTR1 ag 2, B2AR ag -1, GRK2 inh 0 and Arrestin-AP2 inh -6.
Screening Cc1sc2nc(CN(Cc3ccccc3)C(=O)NC3CCCCC3)[nH]c(=O)c2c1C returned NTR1 ag 4, B2AR ag -15, GRK2 inh 30, Arrestin-AP2 inh 42, GRK2 CP1 -2 and FAM quench CP1 101.
Cc1cc(C)nc(SCc2nnc(SCC(=O)Nc3nc(-c4ccccc4)cs3)n2C)n1 was read as Lipid droplet -1, H9c2 TAG inh 5, NTR1 ag 2, B2AR ag -4, GRK2 inh 0 and Arrestin-AP2 inh -3.
`Cc1cc2cc(CNS(=O)(=O)c3ccccc3)ccc2n1C` gave H9c2 TAG inh 2, NTR1 ag -3, B2AR ag 2, GRK2 inh 54*, Arrestin-AP2 inh 7, GRK2 CP1 3 and FAM quench CP1 84.
Screening O=C(N/N=C/c1cccnc1)c1cc(O)c(O)c(O)c1 returned Lipid droplet -9, NTR1 ag -1, B2AR ag 2, GRK2 inh 44*, Arrestin-AP2 inh 36, GRK2 CP1 -9 and FAM quench CP1 99.
